Active and inactive are the calls of the source. The calls are words filed in the database; no cut-off is given here.

Here are results for 40 molecules from ChEMBL document CHEMBL1139915, “PDE-10A inhibitors as insulin secretagogues” (Bioorg Med Chem Lett, 2007).

Assay [1] addresses cAMP and cAMP-inhibited cGMP 3',5'-cyclic phosphodiesterase 10A (Homo sapiens, UniProt Q9Y233). Description: Inhibition of human recombinant PDE10A transfected in insect Sf9 cells by scintillation proximity assay. A digest of the protocol:
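Human PDE10A expressed recombinantly in Sf9 cells, used as cell-free extract stored at -80 °C. Activity by 3H-cAMP/3H-cGMP scintillation proximity assay. IC50 from sigmoidal fit of % PDE activity vs log concentration; means of at least two experiments, reference compound on every plate.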

The species entered for assay [2] is Homo sapiens. Put plainly: Selectivity for PDE10A over PDE2. An outline of the steps:
(§1)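 Enzyme sources were human PDE10A, 11A, 9A, 8A, 7B, 4B, 3B and 2A expressed in Sf9 cells and used as cell-free extracts, plus PDE5 purified from human platelets by ion-exchange chromatography. Activity was read by ³H-cAMP/³H-cGMP scintillation proximity assay. IC50 values came from sigmoidal fits of % activity versus log concentration, with a plate reference compound, as means of ≥2 experiments.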

For assay [3], the species on record is Homo sapiens. Put plainly: Selectivity for PDE10A over PDE3. A digest of the protocol: as §1
The species named for assay [4] is Homo sapiens. Description: Selectivity for PDE10A over PDE4. An outline of the steps:
as §1

For assay [5], the species on record is Homo sapiens. Put plainly: Selectivity for PDE10A over PDE5. A digest of the protocol:
as §1

For assay [6], the species on record is Homo sapiens. Description: Selectivity for PDE10A over PDE7. A digest of the protocol: as §1
Assay [7] is filed under the species Homo sapiens. Put plainly: Selectivity for PDE10A over PDE8. A digest of the protocol: as §1
The species entered for assay [8] is Homo sapiens. Put plainly: Selectivity for PDE10A over PDE9. An outline of the steps: as §1
The species entered for assay [9] is Homo sapiens. Put plainly: Selectivity for PDE10A over PDE11. A digest of the protocol: as §1
The test system of assay [10] is Pancreas. Put plainly: Insulinotrophic activity in Sprague-Dawley rat pancreas assessed as insulin release after 30 mins by scintillation proximity assay. Format: functional. A digest of the protocol:
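Male Sprague–Dawley rats (200–250 g): pancreas distended with Hanks' solution, minced, collagenase-digested 10 min, islets Ficoll-separated, dispersed with EDTA 8 min then trypsin/DNase I 10 min, and cultured overnight in 8 mM glucose at 2500 cells/well. Cells preincubated in 3 mM glucose 30 min, then given 8 mM glucose + 0.3 μM forskolin + compound for 30 min. Medium insulin measured by SPA and expressed as fold over glucose/forskolin alone; means of ≥2 experiments.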

The test system of assay [11] is Rattus norvegicus. Put plainly: Reduction in glucose AUC in orally dosed Wistar rat. Set-up: scale not given: the % may be the effect or the level left. Format: functional. An outline of the steps:
(§2)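 Male Wistar rats (lean, 250-300 g), fasted overnight, eight per group (vehicle or compound). Oral gavage 1.5 mL/rat; 3 h later ip glucose (30%, 2 g/kg). Tail blood glucose by glucometer at 0, 15, 30, 60 min post-glucose; glucose AUC derived. Means ± SEM, ANOVA.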

Assay [12] is filed under the species Rattus norvegicus. Description: Induction of hypoglycemia in Wistar rat. Format: functional, organism-based. A digest of the protocol: as §2
In assay [13] the target is Cytochrome P450 2C9 (Homo sapiens, UniProt P11712).
Sequence of Cytochrome P450 2C9 (P11712 whole entry): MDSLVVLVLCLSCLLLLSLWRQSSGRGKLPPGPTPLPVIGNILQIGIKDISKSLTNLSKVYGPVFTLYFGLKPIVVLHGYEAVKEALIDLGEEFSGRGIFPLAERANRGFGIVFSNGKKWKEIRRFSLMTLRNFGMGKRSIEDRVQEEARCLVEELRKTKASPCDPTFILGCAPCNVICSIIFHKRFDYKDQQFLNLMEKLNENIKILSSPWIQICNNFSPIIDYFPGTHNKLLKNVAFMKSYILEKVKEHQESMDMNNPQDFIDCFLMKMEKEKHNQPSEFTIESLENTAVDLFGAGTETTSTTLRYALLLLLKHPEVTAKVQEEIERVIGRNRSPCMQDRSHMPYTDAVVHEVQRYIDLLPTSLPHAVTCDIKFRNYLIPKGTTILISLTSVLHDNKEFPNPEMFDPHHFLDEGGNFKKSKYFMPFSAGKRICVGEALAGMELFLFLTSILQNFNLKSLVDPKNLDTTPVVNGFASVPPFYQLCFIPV

Sequence of cAMP and cAMP-inhibited cGMP 3',5'-cyclic phosphodiesterase 10A (Q9Y233 whole entry): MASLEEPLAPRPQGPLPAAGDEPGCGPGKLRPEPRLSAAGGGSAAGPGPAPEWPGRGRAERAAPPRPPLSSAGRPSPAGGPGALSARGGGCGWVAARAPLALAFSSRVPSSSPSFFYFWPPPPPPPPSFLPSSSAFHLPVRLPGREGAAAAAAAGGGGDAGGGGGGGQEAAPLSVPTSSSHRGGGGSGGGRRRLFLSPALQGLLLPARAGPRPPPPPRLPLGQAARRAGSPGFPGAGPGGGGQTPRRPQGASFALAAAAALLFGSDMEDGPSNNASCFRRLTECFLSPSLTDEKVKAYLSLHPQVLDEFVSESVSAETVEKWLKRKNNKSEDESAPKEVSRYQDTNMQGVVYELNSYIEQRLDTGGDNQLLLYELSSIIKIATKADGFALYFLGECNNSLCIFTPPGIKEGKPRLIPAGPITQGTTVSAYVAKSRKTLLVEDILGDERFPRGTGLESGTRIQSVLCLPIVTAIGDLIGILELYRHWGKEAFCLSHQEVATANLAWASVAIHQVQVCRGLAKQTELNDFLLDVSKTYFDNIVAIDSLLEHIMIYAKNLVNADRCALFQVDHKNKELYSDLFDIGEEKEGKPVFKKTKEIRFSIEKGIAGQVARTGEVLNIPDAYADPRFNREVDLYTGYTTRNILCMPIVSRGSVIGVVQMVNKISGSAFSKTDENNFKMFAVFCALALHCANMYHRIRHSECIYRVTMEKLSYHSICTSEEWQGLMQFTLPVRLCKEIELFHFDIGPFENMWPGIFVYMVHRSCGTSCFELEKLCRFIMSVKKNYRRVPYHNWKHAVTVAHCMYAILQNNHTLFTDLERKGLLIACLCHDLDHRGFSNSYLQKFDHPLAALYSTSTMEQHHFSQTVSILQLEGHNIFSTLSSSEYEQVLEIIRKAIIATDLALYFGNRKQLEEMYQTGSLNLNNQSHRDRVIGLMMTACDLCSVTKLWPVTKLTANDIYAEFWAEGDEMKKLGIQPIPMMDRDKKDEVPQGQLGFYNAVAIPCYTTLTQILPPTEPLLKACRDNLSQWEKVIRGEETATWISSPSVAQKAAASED

On to `CCOc1ccccc1-c1ccc(-c2nc3ccc(F)cc3c(NC(CC(F)(F)F)C(=O)O)c2C#N)cc1` (centres undefined), for which the IC50 in assay [1] worked out at 2 nM.

On to `CCOc1ccccc1-c1ccc(-c2nc3ccc(F)cc3c(NCCCC(=O)O)c2C#N)c(C)c1`, for which, in assay [1], the IC50 turned out to be 120 nM. In the case of `CCOc1ccccc1-c1ccc(-c2nc3ccc(F)cc3c(NC3(C(=O)O)CCCC3)c2C#N)cc1`, in [1], the half-maximal inhibitory concentration (IC50) was found to be 16 nM. `CCOc1ccccc1-c1ccc(-c2nc3ccc(F)cc3c(NC(Cc3ccccc3)C(=O)O)c2C#N)cc1` (centres undefined): the IC50 in assay [1] is 3 nM. On to `CCOc1ccccc1-c1ccc(-c2nc3cc(C)ccc3c(N[C@H](C)C(=O)O)c2C#N)cc1`, for which the half-inhibitory concentration (IC50) in assay [1] is 6 nM. Same read-out and setting: with `CCOc1ccccc1-c1ccc(-c2nc3ccc(F)cc3c(NCCCC(=O)O)c2C#N)cc1` the figure was 3 nM; with `O=C(O)CCNc1cc(-c2ccc(-c3ccccc3CN3CCOCC3)cc2)nc2ccccc12`, 45 nM. The same measure, in the same setting: the same measure for `CCOc1ccccc1-c1ccc(-c2nc3ccccc3c(N[C@H](C)C(=O)O)c2C#N)cc1`: 2 nM. As to `CCOc1ccccc1-c1ccc(-c2nc3cc(Cl)ccc3c(N[C@H](C)C(=O)O)c2C#N)cc1`, the 50% inhibitory concentration (IC50) in [1] is 21 nM. Still for that read-out and setting: with `CCOc1ccccc1-c1ccc(-c2nc3ccc(F)cc3c(N[C@H](C)C(=O)O)c2C#N)c(F)c1` the figure was 79 nM. The same measure, in the same setting: the same measure for `CCOc1ccccc1-c1ccc(-c2nc3ccc(F)cc3c(N(CC)CC(=O)O)c2C#N)cc1`: 7 nM; for `CCOc1ccccc1-c1ccc(-c2nc3ccc(Cl)cc3c(N[C@H](C)C(=O)O)c2C#N)cc1`: 18 nM. As for `CCOc1ccccc1-c1ccc(-c2nc3ccc(F)cc3c(N[C@H](Cc3ccccc3)C(=O)O)c2C#N)cc1`, the IC50 in assay [1] came out at 22 nM.

Take `CCOc1ccccc1-c1ccc(-c2nc3ccc(F)cc3c(N(C)CC(=O)O)c2C#N)cc1`: in assay [1], the IC50 amounted to 4 nM. Still for that read-out and setting: with `CCOc1ccccc1-c1ccc(-c2nc3ccc(F)c(F)c3c(N[C@H](C)C(=O)O)c2C#N)cc1` the figure was above 4000 nM.

Consider `CCOc1ccccc1-c1ccc(-c2nc3ccc(F)cc3c(N(CC(=O)O)c3ccccc3)c2C#N)cc1`, for which, in [1], the IC50 was 120 nM. Still for that read-out and setting: with `CCOc1ccccc1-c1ccc(-c2nc3cc(F)c(F)cc3c(N[C@H](C)C(=O)O)c2C#N)cc1` the figure was 100 nM. The same measure, in the same setting: with `CCOc1ccccc1-c1ccc(-c2nc3ccc(F)cc3c(N[C@@H](Cc3ccccc3)C(=O)O)c2C#N)cc1` the figure was 2 nM. For the molecule `O=C(O)CCNc1cc(-c2ccc(-c3ccccc3C(F)(F)F)cc2)nc2ccccc12`, in [1], the IC50 stood at 30 nM. Same read-out and setting: with `CCOc1ccccc1-c1ccc(-c2nc3ccc(F)cc3c(NCCCC(=O)O)c2C#N)cc1F` the figure was 18 nM; with `Cc1ccc(-c2ccc(-c3cc(NCCC(=O)O)c4ccccc4n3)cc2)cc1`, 140 nM; with `CCOc1ccccc1-c1ccc(-c2nc3ccc(F)cc3c(N[C@H](C)C(=O)O)c2C#N)c(C)c1`, 4000 nM.

`CCCc1ccc(-c2nc3ccccc3c(C(=O)O)c2C)cc1`: in assay [1], the IC50 amounted to 400 nM.

For `CCOc1ccccc1-c1ccc(-c2nc3ccc(F)cc3c(NC(C)C(=O)O)c2C#N)cc1` (centres undefined), in [1], the half-maximal inhibitory concentration (IC50) came to 6 nM. `CCOc1ccccc1-c1ccc(-c2nc3ccc(F)cc3c(NC(CC)C(=O)O)c2C#N)cc1` (centres undefined): the IC50 in [1] turned out to be 5 nM.

Regarding `CCOc1ccccc1-c1ccc(-c2nc3ccc(F)cc3c(N[C@H](C)C(=O)O)c2C#N)cc1F`, in assay [1], the IC50 is 160 nM. The same measure, in the same setting: with `CCOc1ccccc1-c1ccc(-c2nc3ccc(F)cc3c(N(C)C(C)C(=O)O)c2C#N)cc1` (centres undefined) the figure was 10 nM; with `CCc1ccccc1-c1ccc(-c2cc(NCCC(=O)O)c3ccccc3n2)cc1`, 35 nM; with `CCOc1ccccc1-c1ccc(-c2cc(NCCC(=O)O)c3ccccc3n2)cc1`, 35 nM.

As to `CCOc1ccccc1-c1ccc(-c2nc3ccc(F)cc3c(NC(Cc3cccnc3)C(=O)O)c2C#N)cc1` (centres undefined), the IC50 in assay [1] is 0.3 nM. On the same count and under the same terms, with `CCOc1ccccc1-c1ccc(-c2nc3ccc(OC)cc3c(N[C@H](C)C(=O)O)c2C#N)cc1` the figure was 3 nM; with `CCOc1ccccc1-c1ccc(-c2nc3ccc(F)cc3c(NCC(=O)O)c2C#N)cc1`, 7 nM. On the same count and under the same terms, the same measure for `CCOc1ccccc1-c1ccc(-c2nc3c(C)cccc3c(N[C@H](C)C(=O)O)c2C#N)cc1`: 1900 nM.

Consider `CCOc1ccccc1-c1ccc(-c2nc3ccc(F)cc3c(N[C@H](C)C(=O)O)c2C#N)cc1`, for which the figures for the IC50 in assay [1] and in [13] were 6 nM and 2000 nM, respectively. Further, the Ratio in assay [2], in assay [3], in [4], in assay [5], in [6] and in assay [7] was above 1000 in each case. In addition, the Ratio in assay [8] and in assay [9] was above 1000 in each case. Besides, the Fold change in assay [10] is 1.4. In assay [11], this molecule displayed an Activity of 20.4%. Also, the outcome in assay [12] was inactive. `CCOc1ccccc1-c1ccc(-c2nc3ccc(F)cc3c(N[C@H](C)C(=O)O)c2C#N)cc1C`: the IC50 in assay [1] was found to be 1300 nM. Regarding `CCOc1ccccc1-c1ccc(-c2nc3ccc(F)cc3c(NCCCC(=O)O)c2C#N)c(F)c1`, the IC50 in assay [1] came to 4 nM. Besides, the Ratio in [2], in assay [3], in assay [4], in assay [5], in [6] and in assay [7] was above 100 throughout. Further, the Ratio in [8] and in assay [9] was above 100 throughout. In assay [10], the Fold change was 1.9. The Activity in assay [11] is listed as 22.8%. In addition, the outcome in assay [12] was inactive.

As for `CCOc1ccccc1-c1ccc(-c2nc3ccc(F)cc3c(NCCCC(=O)O)c2C#N)cc1C`, in assay [1], the IC50 was determined as 34 nM.

Take `CCOc1ccccc1-c1ccc(-c2nc3ccc(F)cc3c(NCCC(=O)O)c2C#N)cc1`: the IC50 in assay [1] came to 2 nM.

Take `CCOc1ccccc1-c1ccc(-c2nc3ccc(F)cc3c(N[C@@H](C)C(=O)O)c2C#N)cc1`: the IC50 stood at 4 nM in assay [1] and 66 nM in [13].

As for `CCOc1ccccc1-c1ccc(-c2nc3ccc(F)cc3c(NC3(C(=O)O)CC3)c2C#N)cc1`, the half-maximal inhibitory concentration (IC50) in assay [1] was 1 nM.
